≈ marks a conversion by molar mass, not a printed value.
Key:
Format in all cases: functional
[1] = test system: Escherichia coli; assay: In vitro antibacterial activity against aerobically grown Escherichia coli (51A538)
In short: (§1)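 Agar dilution MICs. Aerobic strains were tested on brain heart infusion agar and incubated aerobically at 37 °C for 18–20 h.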

[2] = In vitro evaluation for antibacterial activity against anaerobically grown Treponema hyodysenteriae (94A007); settings: Brachyspira hyodysenteriae
[3] = test system: Phocaeicola vulgatus; assay: In vitro antibacterial activity against anaerobically grown Bacteroides vulgatus (78D029)
In short: (§2)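 Agar dilution MICs. Anaerobic strains were tested on tryptose agar with 5% bovine blood and incubated 48 h at 39 °C in an anaerobe chamber under N2/CO2/H2 (80:10:10).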

[4] = test system: Bordetella bronchiseptica; assay: In vitro antibacterial activity against aerobically grown Bordetella bronchiseptica (73A009); in short: as §1
[5] = test system: Trueperella pyogenes; assay: In vitro antibacterial activity against anaerobically grown Actinomyces pyogenes (14D002); in short: as §2
[6] = test system: Staphylococcus aureus; assay: In vitro antibacterial activity against aerobically grown Staphylococcus aureus (54B004); in short: as §1
[7] = In vitro antibacterial activity against Aerobically grown Pasteurella haemolytica (59B018); settings: Mannheimia haemolytica; in short: as §1
[8] = test system: Escherichia coli; assay: Escherichia coli DNA cleavage endpoint value which is the minimum amount required (in micro g/mL) to induce detectable cleavage of supercoiled pBR322 substrate to linear form (gyrase); settings: read-out: MIC
In short: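 DNA gyrase A and B subunits were purified from E. coli overproducers. About 2 units of holoenzyme were incubated with pBR322 in Tris-HCl pH 7.5 containing MgCl2, spermidine, DTT, 0.2 mM ATP, BSA and tRNA. Drug was added as 2-fold serial dilutions, and reactions ran for 60 min at 25 °C. Reactions were stopped with SDS and proteinase K, then run on agarose and stained with ethidium. The endpoint was the lowest concentration giving detectable linear DNA.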

[9] = test system: Salmonella enterica; assay: In vitro antibacterial activity against aerobically grown Salmonella choleraesuis (58B015)
[10] = test system: Actinobacillus pleuropneumoniae; assay: In vitro antibacterial activity against anaerobically grown Actinobacillus pleuropneumoniae ([…]); in short: as §2
[11] = test system: Clostridium perfringens; assay: microbe, parasite or virus in culture
[12] = test system: Pasteurella multocida; assay: In vitro antibacterial activity against aerobically grown Pasteurella multocida (59A006); in short: as §1

Structure (SMILES) | MIC [1] [µg/mL] | MIC [2] [µg/mL] | MIC [3] [µg/mL] | MIC [4] [µg/mL] | MIC [5] [µg/mL] | MIC [6] [µg/mL] | MIC [7] [µg/mL] | minimum concentration inducing gyrase-mediated DNA cleavage [8] [µg/mL] | MIC [9] [µg/mL] | MIC [10] [µg/mL] | MIC [11] [µg/mL] | MIC [12] [µg/mL]
CN1[C@@H]2CCC[C@H]1CN(c1cc3c(cc1F)c(=O)c(C(=O)O)cn3C1CC1)C2.Cl | 0.39 | > 3.13 | 1.56 | 1.56 | 3.13 | 0.2 | 0.2 | 1.56 | 0.39 | 0.1 | 0.39 | 0.05
CN1[C@@H]2CC[C@H]1CN(c1cc3c(cc1F)c(=O)c(C(=O)O)cn3CCF)C2.Cl.O | 0.2 | 3.13 | 6.25 | 3.13 | – | 0.2 | 0.2 | 3.12 | 0.39 | 0.1 | 0.39 | 0.2
CN1[C@@H]2CC[C@H]1CN(c1cc3c(cc1F)c(=O)c(C(=O)O)cn3-c1ccc(F)cc1)C2.Cl.O | 1.56 | 1.56 | 0.78 | > 1.56 | > 3.13 | 0.78 | 0.78 | – | > 1.56 | 0.78 | 3.13 | 0.2
Cl.O.O=C(O)c1cn(CCF)c2c(F)c(N3CCN4CCC3CC4)c(F)cc2c1=O | 0.39 | 6.25 | 6.25 | 6.25 | 3.13 | 0.78 | < 0.05 | 0.19 | 0.2 | < 0.05 | 0.78 | 0.2
C=Cn1cc(C(=O)O)c(=O)c2cc(F)c(N3CCN4CCC3CC4)cc21 | 0.1 (≈ 0.28 µM) | 0.39 (≈ 1.09 µM) | 3.13 (≈ 8.76 µM) | 1.56 (≈ 4.37 µM) | 3.13 (≈ 8.76 µM) | 0.2 (≈ 0.56 µM) | 0.05 (≈ 0.14 µM) | 0.39 | 0.1 (≈ 0.28 µM) | 0.02 (≈ 0.056 µM) | 0.2 (≈ 0.56 µM) | 0.05 (≈ 0.14 µM)
CN1C[C@@H]2C[C@H]1CN2c1c(F)cc2c(=O)c(C(=O)O)cn(C3CC3)c2c1F | < 0.05 | 1.56 (≈ 4.16 µM) | 3.12 (≈ 8.31 µM) | 0.39 (≈ 1.04 µM) | 0.78 (≈ 2.08 µM) | 0.1 (≈ 0.266 µM) | < 0.05 | 0.39 | – | < 0.05 | 3.12 (≈ 8.31 µM) | < 0.05
CN1C[C@@H]2C[C@H]1CN2c1c(F)cc2c(=O)c(C(=O)O)cn(-c3ccc(F)cc3F)c2c1F | 0.2 (≈ 0.447 µM) | > 3.13 | 1.56 (≈ 3.49 µM) | > 1.56 | 1.56 (≈ 3.49 µM) | 0.2 (≈ 0.447 µM) | 0.1 (≈ 0.224 µM) | 0.78 | 0.39 (≈ 0.872 µM) | 0.1 (≈ 0.224 µM) | 0.39 (≈ 0.872 µM) | 0.02 (≈ 0.0447 µM)
CN1C2CC[C@@H]1CCN(c1cc3c(cc1F)c(=O)c(C(=O)O)cn3CCF)C2 | 1.56 (≈ 3.99 µM) | > 3.13 | > 3.13 | 1.56 (≈ 3.99 µM) | > 3.13 | 0.78 (≈ 1.99 µM) | 1.56 (≈ 3.99 µM) | 3.12 | > 1.56 | 0.39 (≈ 0.996 µM) | 1.56 (≈ 3.99 µM) | 0.39 (≈ 0.996 µM)
CN1[C@@H]2CC[C@H]1CN(c1c(F)cc3c(=O)c(C(=O)O)cn(C4CC4)c3c1Cl)C2 | 0.39 (≈ 0.961 µM) | > 3.13 | 0.78 (≈ 1.92 µM) | > 1.56 | 3.13 (≈ 7.71 µM) | 0.39 (≈ 0.961 µM) | 0.2 (≈ 0.493 µM) | 1.56 | 0.78 (≈ 1.92 µM) | 0.2 (≈ 0.493 µM) | 0.78 (≈ 1.92 µM) | 0.05 (≈ 0.123 µM)
CN1C2CC[C@@H]1CCN(c1nc3c(cc1F)c(=O)c(C(=O)O)cn3C1CC1)C2 | 0.39 (≈ 1.01 µM) | 3.13 (≈ 8.1 µM) | > 3.13 | 0.78 (≈ 2.02 µM) | > 3.13 | 0.78 (≈ 2.02 µM) | 0.39 (≈ 1.01 µM) | 3.12 | 0.78 (≈ 2.02 µM) | 0.2 (≈ 0.518 µM) | 0.78 (≈ 2.02 µM) | 0.1 (≈ 0.259 µM)
CNn1cc(C(=O)O)c(=O)c2cc(F)c(N3CCN4CCC3CC4)cc21 | 0.39 (≈ 1.08 µM) | 3.13 (≈ 8.69 µM) | > 25 | 12.5 (≈ 34.7 µM) | 6.25 (≈ 17.3 µM) | 1.56 (≈ 4.33 µM) | 0.1 (≈ 0.277 µM) | 1.56 | 1.56 (≈ 4.33 µM) | < 0.05 | 0.78 (≈ 2.16 µM) | 0.1 (≈ 0.277 µM)
O=C(O)c1cn(-c2ccc(F)cc2)c2c(F)c(N3C[C@@H]4C[C@H]3CN4)c(F)cc2c1=O | 0.1 (≈ 0.241 µM) | 0.78 (≈ 1.88 µM) | > 3.13 | > 1.56 | > 3.13 | 0.78 (≈ 1.88 µM) | 0.1 (≈ 0.241 µM) | 0.78 | 0.2 (≈ 0.481 µM) | 0.1 (≈ 0.241 µM) | 0.2 (≈ 0.481 µM) | 0.1 (≈ 0.241 µM)
CN1[C@@H]2CC[C@H]1CN(c1c(F)cc3c(=O)c(C(=O)O)cn(CCF)c3c1F)C2 | 0.78 (≈ 1.97 µM) | > 3.13 | > 3.13 | 6.25 (≈ 15.8 µM) | > 3.13 | 1.56 (≈ 3.95 µM) | 0.78 (≈ 1.97 µM) | 0.39 | 1.56 (≈ 3.95 µM) | 0.39 (≈ 0.986 µM) | 0.78 (≈ 1.97 µM) | 0.39 (≈ 0.986 µM)
CCn1cc(C(=O)O)c(=O)c2cc(F)c(N3CC[C@H]4CCC(C3)N4C)c(F)c21 | 0.39 (≈ 0.996 µM) | > 3.13 | > 3.13 | 1.56 (≈ 3.99 µM) | > 3.13 | 0.78 (≈ 1.99 µM) | 0.78 (≈ 1.99 µM) | 3.12 | 1.56 (≈ 3.99 µM) | 0.78 (≈ 1.99 µM) | 3.13 (≈ 8 µM) | 0.2 (≈ 0.511 µM)
CN1C2CC[C@@H]1CCN(c1cc3c(cc1F)c(=O)c(C(=O)O)cn3C)C2 | 6.25 (≈ 17.4 µM) | – | – | > 25 | – | 1.56 (≈ 4.34 µM) | 6.25 (≈ 17.4 µM) | 6.25 | 6.25 (≈ 17.4 µM) | – | – | 6.25 (≈ 17.4 µM)
CN1C[C@@H]2C[C@H]1CN2c1nc2c(cc1F)c(=O)c(C(=O)O)cn2-c1ccc(F)cc1 | 0.2 (≈ 0.485 µM) | 3.13 (≈ 7.59 µM) | 3.13 (≈ 7.59 µM) | > 1.56 | > 3.13 | 0.2 (≈ 0.485 µM) | 0.05 (≈ 0.121 µM) | 1.56 | 0.2 (≈ 0.485 µM) | 0.1 (≈ 0.242 µM) | 0.39 (≈ 0.946 µM) | 0.02 (≈ 0.0485 µM)
CN1[C@@H]2CC[C@H]1CN(c1cc3c(cc1F)c(=O)c(C(=O)O)cn3C)C2 | 3.13 (≈ 9.06 µM) | 0.78 (≈ 2.26 µM) | 12.5 (≈ 36.2 µM) | > 25 | 3.13 (≈ 9.06 µM) | 0.2 (≈ 0.579 µM) | 0.2 (≈ 0.579 µM) | 3.12 | 3.13 (≈ 9.06 µM) | 0.78 (≈ 2.26 µM) | 1.56 (≈ 4.52 µM) | 0.78 (≈ 2.26 µM)
CN1C[C@@H]2C[C@H]1CN2c1cc2c(cc1F)c(=O)c(C(=O)O)cn2-c1ccc(F)cc1F | 0.1 (≈ 0.233 µM) | > 3.13 | 0.78 (≈ 1.82 µM) | 1.56 (≈ 3.63 µM) | 0.78 (≈ 1.82 µM) | 0.1 (≈ 0.233 µM) | 0.05 (≈ 0.116 µM) | 0.78 | 0.2 (≈ 0.466 µM) | 0.005 (≈ 0.0116 µM) | 0.2 (≈ 0.466 µM) | 0.01 (≈ 0.0233 µM)
O=C(O)c1cn(C2CC2)c2c(F)c(N3C[C@@H]4C[C@H]3CN4)c(F)cc2c1=O | 0.01 (≈ 0.0277 µM) | 1.56 (≈ 4.32 µM) | 1.56 (≈ 4.32 µM) | 0.39 (≈ 1.08 µM) | 0.39 (≈ 1.08 µM) | 0.39 (≈ 1.08 µM) | 0.005 (≈ 0.0138 µM) | 0.09 | 0.01 (≈ 0.0277 µM) | < 0.005 | 0.05 (≈ 0.138 µM) | 0.005 (≈ 0.0138 µM)
O=C(O)c1cn(C2CC2)c2c(F)c(N3CCN4CCC3CC4)c(F)cc2c1=O | 0.01 (≈ 0.0257 µM) | 0.78 (≈ 2 µM) | 0.1 (≈ 0.257 µM) | 0.39 (≈ 1 µM) | 0.39 (≈ 1 µM) | 0.05 (≈ 0.128 µM) | 0.01 (≈ 0.0257 µM) | 0.39 | 0.01 (≈ 0.0257 µM) | 0.01 (≈ 0.0257 µM) | 0.1 (≈ 0.257 µM) | 0.002 (≈ 0.00514 µM)
CCn1cc(C(=O)O)c(=O)c2cc(F)c(N3C[C@H]4CCC[C@@H](C3)N4C)cc21 | 1.56 (≈ 4.18 µM) | 6.25 (≈ 16.7 µM) | 1.56 (≈ 4.18 µM) | 6.25 (≈ 16.7 µM) | 6.25 (≈ 16.7 µM) | 0.1 (≈ 0.268 µM) | 0.1 (≈ 0.268 µM) | 3.12 | 1.56 (≈ 4.18 µM) | 0.2 (≈ 0.536 µM) | 0.39 (≈ 1.04 µM) | 0.78 (≈ 2.09 µM)
CN1C[C@@H]2C[C@H]1CN2c1c(F)cc2c(=O)c(C(=O)O)cn(-c3ccc(F)cc3)c2c1F | 0.2 (≈ 0.466 µM) | 1.56 (≈ 3.63 µM) | 3.13 (≈ 7.29 µM) | > 1.56 | > 3.13 | 0.39 (≈ 0.908 µM) | 0.2 (≈ 0.466 µM) | 0.39 | 0.39 (≈ 0.908 µM) | 0.05 (≈ 0.116 µM) | 0.39 (≈ 0.908 µM) | 0.02 (≈ 0.0466 µM)

From ChEMBL document CHEMBL1126160, “Synthesis and structure-activity relationships of 7-diazabicycloalkylquinolones, including danofloxacin, a new quinolone antibacterial agent for veterinary medicine” (J Med Chem, 1992)
